Measured values published in PMC4855835 (Chemical communications (Cambridge, England), 2016).

What was measured:
[1] = tested on: sarcoma osteogenic (Saos-2) cells; experiment: Cell viability of Saos-2 cells treated with precursors; format: cell-based, human; settings: for concentration at which Saos-2 cells are inhibited: Fig. 4A and Fig. S6; for inhibitory activity at pH 8.0: hydrolysis of ester bond (Fig. S8)
In short: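 Saos-2 osteosarcoma cells, which overexpress alkaline phosphatase, were exposed to a range of test compound (phosphorylated peptide precursor) concentrations for 48 h. Viability was plotted as log-dose response curves, and IC90 was taken at 48 h. Human marrow stromal HS-5 cells served as the normal-cell comparison.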

[2] = Hydrogelation assay of self-assembly in water upon ALP addition; format: physicochemical; settings: 1 mM, pH 7.4, ALP 3U/mL
In short: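 Self-assembly was screened by hydrogelation: the test compound at 1 mM in water, pH 7.4, was given alkaline phosphatase at 3 U/mL. The resulting state (gel, suspension or increased viscosity) was judged by eye. Nanostructures formed under the same conditions were imaged by TEM after 24 h.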

[3] = tested on: sarcoma osteogenic (Saos-2) cells; settings: read-out: IC50 of carboplatin; 72 h; cited from earlier work
[4] = tested on: Saos-2 cells; experiment: Saos-2 cell viability with co-incubated ALP inhibitors or cell death inhibitors; format: cell-based, human; settings: 48h; for effect of pan-caspase inhibitor zVAD-fmk on death of treated Saos-2 cells: 1p 20 μM, 2p 50 μM, 3p 20 μM, zVAD-fmk 45 μM; for effect of L-Phe on viability of treated Saos-2 cells / effect of levamisole on viability of treated Saos-2 cells: 1p 50 μM, 3p 50 μM, 2p 200 μM; for effect of L-Phe on viability of treated Saos-2 cells: L-Phe 1 mM; for effect of levamisole on viability of treated Saos-2 cells: levamisole 1 mM; for effect of necroptosis inhibitor Nec-1 on death of treated Saos-2 cells: Nec-1 50 μM
In short: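 Saos-2 cells were treated for 48 h with test compound plus an inhibitor. ALP inhibitors were levamisole 1 mM (tissue-nonspecific ALP) or L-phenylalanine 1 mM (placental ALP), with test compound at 50 or 200 µM. Death-pathway inhibitors were pan-caspase zVAD-fmk 45 µM or Nec-1 50 µM. Read-out was cell viability.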

[5] = Static light scattering; format: physicochemical; settings: pH7.4 PBS buffer, before ALP
In short: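 Static light scattering was measured on test compound solutions (12.5–50 µM) in pH 7.4 PBS, before and 24 h after adding alkaline phosphatase (2 U/mL). Scattering angle was 30 degrees; read-out was scattered intensity.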

SMILES | concentration at which Saos-2 cells are inhibited [1] | state of the solution after addition of ALP [2] | IC50 [3] [µM] | inhibitory activity at pH 8.0 [1] | effect of pan-caspase inhibitor zVAD-fmk on death of treated Saos-2 cells [4] | effect of L-Phe on viability of treated Saos-2 cells [4] | effect of levamisole on viability of treated Saos-2 cells [4] | effect of necroptosis inhibitor Nec-1 on death of treated Saos-2 cells [4] | aggregation behaviour by SLS at 50 μM [5]
O=C(Cc1ccc2ccccc2c1)N[C@H](Cc1ccccc1)C(=O)N[C@H](Cc1ccccc1)C(=O)N[C@H](Cc1ccc(OP(=O)(O)O)cc1)C(=O)O [4p] | about 500 μM | becomes more viscous |  |  |  |  |  |  | 
N.N.O=C([O-])C1(C(=O)[O-])CCC1.[Pt+2] [carboplatin] |  |  | 198 |  |  |  |  |  | 
COC(=O)[C@@H](Cc1ccc(OP(=O)(O)O)cc1)NC(=O)[C@@H](Cc1ccccc1)NC(=O)[C@@H](Cc1ccccc1)NC(=O)Cc1ccc2ccccc2c1 [3p] | ≥ 50 µM | forms a suspension |  | decreases | only slightly protects | unable to rescue the cells | increases the cell viability | significantly protects | 
CNC(=O)[C@@H](Cc1ccc(OP(=O)(O)O)cc1)NC(=O)[C@@H](Cc1ccccc1)NC(=O)[C@@H](Cc1ccccc1)NC(=O)Cc1ccc2ccccc2c1 [1p] | ≥ 50 µM | turns into a hydrogel |  | remains | only slightly protects | unable to rescue the cells | increases the cell viability | significantly protects | starts to aggregates
NNC(=O)[C@@H](Cc1ccc(OP(=O)(O)O)cc1)NC(=O)[C@@H](Cc1ccccc1)NC(=O)[C@@H](Cc1ccccc1)NC(=O)Cc1ccc2ccccc2c1 [2p] | ≥ 50 µM | turns into a hydrogel |  |  | only slightly protects | unable to rescue the cells | increases the cell viability | significantly protects | 
